Compounds with a hit are over-represented: about 3.9% of the library has one in this group of screens.
CHOP inhibitor = inhibitors of CHOP induction in ER stress response; CHO-K1 CHOP-promoter luciferase, tunicamycin-induced, 15-18 h; inhibition, % at 10 µM; 220,000 tested, 3.8% active; AID 2732;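 active = compounds that reduced the stress-induced luciferase reporter signal by more than about 70% of percent inhibition, limit read from the data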;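 also: 0% = tunicamycin plus vehicle and 100% = wells without tunicamycin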
UPR XBP1 act = activators of adaptive arm of unfolded protein response (XBP1); CHO-XBP1 luciferase reporter, IRE1-XBP1 UPR activation, luminescence; percent of tunicamycin response, DMSO as zero; activation, % at 20 µM; 330,000 tested, 0.33% active;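 active = versus positive control, 20 µM dose yields 30% or more activation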;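 also: 100% = tunicamycin at 10 µg/mL and 0% = DMSO only wells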
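assay system = CHO-XBP1 luciferase reporter cells | amount = 1000 cells/well | buffer or medium = F12 plus 10% FBS | compound dosing = single point, 20 µM final compound, 1% DMSO | incubation = 16-18 h cell attachment at 37 °C, then 6 h compound exposure | detection = Steady-Glo luminescence read | controls = tunicamycin 10 µg/mL and vehicle-only wells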
UPR CHOP act = apoptotic UPR (CHOP) activation | CHO-CHOP luciferase reporter, luminescence; percent of tunicamycin response over DMSO baseline | activation, % at 10 µM | 330,000 tested, 0.34% active;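 active = at 10 µM dose, activation of 40% or more, normalized to positive control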;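 also: 100% = tunicamycin at 10 µg/mL and 0% = DMSO alone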
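assay system = CHO CHOP reporter cells | amount = 500 CHO-CHOP cells per well | buffer or medium = F12 with 10% FBS | incubation = 16-18 h cell attachment, then 6 h compound exposure, 37 °C | detection = luminescence read with Steady-Glo | read-out = percent activation relative to tunicamycin control | controls = tunicamycin high control, DMSO low control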
Gli-Sufu block = antagonists of Gli-Sufu signaling. inhibition, % at 5 µM. 340,000 tested, 0.74% active. AID 588413. Sufu-KO-LIGHT fibroblasts, Gli luciferase reporter luminescence;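 active = inhibition above about 55%, limit read from the data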;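 also: 0% = DMSO-treated cells and 100% = wells with medium but no cells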
697 NFkB inh = inhibitors of the PMA/ionomycin-induced NF-kB reporter in 697 B cells; 697 B-cell NF-kB luciferase reporter, 16 h; inhibition, % at 4 µM; AID 435022; 330,000 tested, 0.33% active; in the data active = inhibition above about 35%
Jurkat NFkB inh = inhibitors of the PMA/ionomycin-induced NF-kB reporter in Jurkat cells. PMA/ionomycin-induced NF-kB luciferase reporter, luminescence. inhibition, % at 4 µM. 330,000 tested, 0.53% active. AID 435003; in the data active = inhibition above about 50%
Active calls of the source: *; · = not tested or not shown.

SMILES	CHOP inhibitor	UPR XBP1 act	UPR CHOP act	Gli-Sufu block	697 NFkB inh	Jurkat NFkB inh
CCCCCOC(=O)c1ccc(NC(=O)c2ccco2)cc1	82.3*	-1.5	1.0	-23.1	-7.4	-15.9
CC(=O)Nc1ccc(S(=O)(=O)N2CCN(c3cc4c(cc3[N+](=O)[O-])n(C)c(=O)n4C)CC2)cc1	9.3	0.1	0.4	10.7	8.7	10.3
O=C(/C(N=Nc1cccc(C(F)(F)F)c1)=C(/O)c1cccs1)C(F)(F)F	10.8	4.0	1.2	0.4	-113.3	-59.1
CC(C)OCCCN1C(=O)c2[nH]nc(-c3ccccc3O)c2C1c1cccc(Cl)c1 (centres undefined)	94.5*	1.0	-1.2	11.3	-5.0	-0.7
CN(C(=O)c1ccc2c(c1)C(=O)N(CCC1=CCCCC1)C2=O)C1CCCCC1	99.2*	2.7	3.1	-0.6	-11.1	10.9
CCOC(=O)C1=C(N)Oc2cc(O)ccc2C1c1ccc([N+](=O)[O-])cc1 (centres undefined)	94.3*	-2.2	0.4	45.1	-7.1	14.3
Cc1cccc(C)c1NC(=O)c1sccc1SCc1cccc(C(F)(F)F)c1	82.0*	-1.4	-2.0	3.4	-3.9	-17.6
N#C/C(=C/c1ccc(CNC(=O)C(=O)Nc2cc(Cl)cc(Cl)c2)o1)C(=O)NCc1cccnc1	82.0*	21.2	-0.3	2.5	-15.6	-26.2
COc1ccc(/C=C/c2ccc3cccc(O)c3n2)cc1Br	·	-1.0	5.8	2.1	-74.8	-62.3
Cc1ccc(C(=O)CSc2nnc3c4ccccc4nc(C(C)(C)C)n23)cc1	70.1*	-1.7	-2.3	2.3	-32.1	22.5
Cc1cc(C)c(S(=O)(=O)N2CCCCC2CCNC(=O)C(=O)NCc2ccco2)c(C)c1 (centres undefined)	·	-3.1	1.2	9.5	-0.9	23.5
CCOC(=O)c1cnc(SCC(=O)Nc2cc(OC)cc(OC)c2)nc1N	76.1*	-4.3	0.6	6.4	1.5	24.6
Cc1c(C(=O)Nc2ccc(F)cc2)oc2ccc(S(=O)(=O)N3CCC4(CC3)OCCO4)cc12	71.4*	2.3	1.6	5.9	-94.8	6.9
CCNC(=S)Nc1cc(OCC)c(NC(=O)c2cccs2)cc1OCC	37.3	·	·	2.8	·	·
O=C(NNC(=O)c1cccc(S(=O)(=O)N2CCc3ccccc32)c1)c1ccccc1	72.7*	·	·	48.4	·	·
CN(C(=O)CSc1nc2sc3c(c2c(=O)n1C)CCC3)C1CCS(=O)(=O)C1 (centres undefined)	·	-0.8	-2.2	7.0	4.9	12.7
COc1ccc(-c2cc(C(=O)OCC(=O)NC3CC3)c3ccccc3n2)cc1OC	·	2.5	2.0	-9.3	29.0	-3.1
NC(=O)c1ccccc1NC(=O)NC1CCCCC1	11.3	0.7	-0.9	-3.6	-0.4	13.5
CN(CC(=O)Nc1nc2ccccc2s1)S(=O)(=O)c1ccc(Cl)cc1	84.0*	-1.1	1.2	-3.3	-7.3	-9.8
CCOc1cc(/C=N\NC(=O)Cn2nc([N+](=O)[O-])cc2C)ccc1OCc1cccc2ccccc12	88.4*	4.2	4.3	-8.9	3.6	-2.0
O=C(COC(=O)C12CC3CC(CC(C3)C1)C2)Nc1ncc(Cl)cc1Cl	59.6	3.1	0.8	-0.7	20.6	1.3
CCOC(=O)C1=C(C)N(C)C(C)=C(C(=O)OCC)C1c1ccc(Cl)cc1	79.6*	2.8	1.2	22.3	-19.1	10.2
O=C(Nc1ccc2c(c1)OCO2)N1CCN(c2ccc(F)cc2)CC1	78.4*	-0.6	0.3	-20.3	-35.3	-44.0
CCCCCc1cc(=O)oc2c(C(CCN3CCCC3)c3ccc(N(C)C)cc3)c(OC)cc(OC)c12 (centres undefined)	43.4	10.0	3.9	20.1	2.1	8.4
COc1ccc(-c2sc3ccccc3c2-c2ccc(OCCN3CCCCC3)cc2)cc1	·	9.8	2.9	5.5	-1.2	5.8
SMILES	CHOP inhibitor	UPR XBP1 act	UPR CHOP act	Gli-Sufu block	697 NFkB inh	Jurkat NFkB inh
CCOC(=O)c1csc(NC(=O)CN2CCN(C)CC2)n1	·	-3.5	0.6	-13.9	-6.5	-0.5
CC(=O)C1=C(C)NC(SCC(=O)c2cc(Cl)ccc2Cl)=C(C#N)C1c1ccco1 (centres undefined)	·	3.2	4.4	69.3*	-20.8	12.4
O=C(Nc1ccsc1C(=O)NC1CCCCC1)c1ccc(F)cc1	70.3*	3.7	0.2	4.2	-6.7	-10.4
COc1ccc(C(=O)Nc2cccc(-c3nnc(-c4ccco4)o3)c2)cc1	71.5*	1.7	3.9	-55.5	-67.0	1.7
CCCN(CC(=O)Nc1ccc(C)cc1Br)CC(=O)Nc1ccc(F)c(F)c1F	72.0*	-1.5	0.6	5.7	-2.7	13.9
O=C(Nc1nc(-c2ccccc2)cs1)c1ccc2c(c1)S(=O)(=O)c1ccccc1C2=O	15.9	-0.3	1.1	-10.0	1.6	8.4
Cc1cc(OCC(=O)OCC(=O)NCc2cccs2)ccc1Cl	·	-1.9	-1.6	5.6	-16.5	-8.6
Cc1c(C(=O)NC2CCCc3ccccc32)oc2ccc(S(=O)(=O)N3CCCC3)cc12 (centres undefined)	51.8	5.5	-1.1	5.5	-22.3	-8.5
COc1cc2[nH]c(=O)n(CCC(=O)N3CCN(c4cccc(C)c4C)CC3)c(=O)c2cc1OC	93.1*	2.2	0.0	4.4	-13.0	-7.5
O=C1c2cccc(OCc3ccc(F)cc3)c2CCN1Cc1ccc(F)cc1	85.0*	-0.5	0.5	35.2	-32.8	22.6
CCCCOC(=O)c1ccc(NC(=O)/C=C/c2cccs2)cc1	74.8*	-0.3	3.5	·	-86.5	-59.2
CCCCn1c(N)c(N(CC(C)C)C(=O)C2CCN(S(=O)(=O)c3ccc(Cl)cc3)CC2)c(=O)[nH]c1=O	·	-1.3	-0.4	-0.1	8.8	5.7
Cc1cc(C)c(C)c(OCC(=O)NCC2CCCO2)c1 (centres undefined)	34.1	2.3	1.9	0.1	-11.0	-4.5
C#C[C@]1(O)CC[C@H]2[C@@H]3CCc4cc(OC5CCCC5)ccc4[C@H]3CC[C@@]21C	42.6	6.5	3.7	2.7	-18.4	-16.7
CCOc1ccccc1-n1nnnc1SCC(=O)Nc1cc(C)on1	-10.0	-2.4	-0.4	3.3	16.4	-9.6
CCN(CC)S(=O)(=O)c1ccc(-c2cn3cc(Cl)ccc3n2)cc1	·	-1.1	1.7	5.0	-49.4	-7.8
Nc1ccc(-c2nc3ccc(C(=O)O)cc3s2)cc1	92.1*	·	·	-35.5	·	·
COc1ccc(/C=C/C(=O)Nc2sc3c(c2C(=O)NCc2cccnc2)CCCC3)cc1	81.0*	5.2	2.4	-3.6	6.7	-24.9
CSc1nc(C)c2c(n1)N(c1cccc(C)c1)CC2	88.2*	-0.9	0.5	8.3	-7.7	1.5
